Several values for one entry are separate records, joined by “and”; a condition that tells them apart may be missing. Identical values can stand only once.
What was measured:
Systemic blood pressure = format: in vivo, Sprague–Dawley rats; details: rats
Summary of the method: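 Oral dosing after IA induction, vehicle 0.5% methylcellulose. Blood pressure measured in conscious rats by tail-cuff, without anaesthesia. Systolic, mean and diastolic values each taken as the mean of at least three measurements.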

[1] = test system: intracranial aneurysm (IA); experiment: Rat IA model, histological analysis of induced IAs; format: in vivo, Sprague–Dawley rats; details: for growth (size) of induced IAs: KRP‐203 0.01 and BAF312 0.3 mg·kg^−1 daily
Summary of the method: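 IA induced at the right ACA-OA bifurcation, contralateral to carotid ligation. Rats randomized and given test compound p.o. (suspended in 0.5% methylcellulose) throughout. Specimens prepared at 12 weeks; 5 μm sections immunostained. Aneurysm size and infiltrating macrophage number assessed.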

HCtAEC monolayer = experiment: Permeability assay; format: cell-based, human; details: for effect on the ASP4058‐mediated inhibition of endothelial permeability: ASP4058 100 nM, TASP0277308 pretreated 1 h, EHop‐016 30 min
Summary of the method: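 HCtAECs (10^5 per well) grown overnight on collagen-coated Transwell inserts (0.4 μm pore) in growth medium, then overnight in serum-free defined medium. Compound or vehicle (0.1% DMSO) added to both compartments for 1 h. 250 μg·mL−1 FITC-dextran (2000 kDa) then added to the upper compartment; diffusion into the lower compartment read after 1 h (ex 490/em 520 nm). Antagonist pretreatment 1 h or Rac inhibitor 30 min, before 100 nM agonist. Duplicates, 37°C.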

[2] = test system: lymphocytes / monocytes in peripheral blood; experiment: Peripheral blood lymphocyte and monocyte count in rat IA model; format: in vivo, Sprague–Dawley rats; details: rats
Summary of the method: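 Oral dosing after IA induction. Agonist suspended in 0.5% methylcellulose; antagonist suspended in 5% arabic gum and given twice daily. Peripheral lymphocyte and monocyte counts taken after the dosing period (4 weeks for the antagonist).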

[3] = rats, oral, 14 days at 0.1 mg·kg^−1; ref Yamamoto et al., 2014; cited from earlier work
[4] = test system: THP‐1 cells across HCtAEC monolayer; experiment: Trans‐endothelial migration assay; format: cell-based, human; details: MCP‐1 100 ng·mL^−1, 3 h
Summary of the method: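 HCtAECs (10^5 per well) grown overnight on Transwell inserts (5.0 μm pore) in growth medium. Compound in serum-free defined medium, or vehicle (0.1% DMSO), added to both compartments. At the same time, THP-1 cells (5 × 10^5) added above and MCP-1 (100 ng·mL−1) below. After 3 h at 37°C, migrated cells quantified by ATP luminescence. Antagonist co-added with 100 nM agonist; duplicates.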

[5] = Plasma concentration of ASP4058 in rat aneurysm model; format: in vivo, rats
Summary of the method: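 Rats dosed orally at 0.01 mg·kg−1 for 12 weeks. Plasma collected just before and 1, 2, 4, 8 and 24 h after the last dose. Plasma separated by centrifugation and stored at −20°C or lower. Samples prepared by protein precipitation and quantified by HPLC–tandem mass spectrometry.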

[6] = test system: IA walls at ACA‐OA bifurcation; experiment: In vivo vascular permeability assay; parameters: species or system Sprague–Dawley rats; details: day 7, BAPN
Summary of the method: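 Rats after IA induction, with 3-aminopropionitrile to facilitate formation, dosed p.o. once daily from just after surgery; vehicle 0.5% methylcellulose. On day 7, under deep anaesthesia, Evans blue (45 mg·kg−1) injected intra-arterially via the right common carotid (proximal side clamped), then 4% paraformaldehyde perfusion. Age-matched Sprague–Dawley rats served as controls. Frozen sections imaged confocally (ex 620/em 680 nm); stained area thresholded, particles >4 pixel square counted.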

THP‐1 cells = experiment: Chemotaxis assay; format: cell-based, human; details: 100 nM ASP4058, MCP‐1 10 ng·mL^−1, 3 h
Summary of the method: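 Migrated-cell Transwell assay (5.0 μm pore) without an endothelial layer. Test compound diluted in RPMI 1640 with 0.1% fatty-acid-free BSA; compound or vehicle (0.1% DMSO) added to both compartments. THP-1 cells (5 × 10^5 per well) added to the upper and MCP-1 (10 ng·mL−1) to the lower compartment simultaneously. After 3 h at 37°C, migrated cells quantified by ATP-based luminescence; duplicates.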

[7] = test system: intracranial aneurysm (IA); experiment: Non‐human primate model of IAs; format: in vivo; details: Macaca fascicularis, 0.1 mg·kg^−1 once daily, 52 weeks, n = 3
Summary of the method: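 Female Macaca fascicularis (11 years old, 3.4 kg average), held under a 12 h light–dark cycle. IAs induced by two-step surgery at a 2 week interval. Test compound given once daily. At 52 weeks, five intracranial bifurcation sites per animal examined for IA formation, scored as breakage of the lamina elastica.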

[8] = molecular target: S1P1 receptors expressed on HCtAEC (Homo sapiens, UniProt P21453); experiment: S1P1 receptor internalization assay; format: cell-based; details: mean ± SEM, n = 5
Summary of the method: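 HCtAECs (10^5 per well) seeded overnight, then exposed for 1 h at 37°C to test compound diluted in serum-free defined medium. Cells washed in ice-cold PBS and detached with Accutase. Staining with mouse anti-S1P1 (30 min on ice), then PE anti-mouse IgG; IgG2b isotype control; dead cells excluded by 7-AAD or SYTOX Blue. Isotype-subtracted geoMFI normalized to vehicle, expressed as % of control.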

[9] = molecular target: S1P1 receptors in HCtAECs (Homo sapiens, UniProt P21453); experiment: cAMP assay; format: cell-based
Summary of the method: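 HCtAECs seeded at 2 × 10^4 per well and kept overnight. Test compound diluted in HBSS (pH 7.2) containing 5 mM HEPES (pH 7.5), 0.1% fatty-acid-free BSA and 0.5 mM IBMX. Cells stimulated with 1 μM forskolin plus compound for 20 min at 37°C. Lysis in HEPES/CaCl2/Triton X-100 buffer; cAMP measured with a LANCE cAMP kit. Duplicates.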

hS1P1 = details: S1P2, S1P3, S1P4 versus S1P1/S1P5; ref Yamamoto et al., 2014; cited from earlier work
[10] = KRP‐203 0.01 or BAF312 0.3 mg·kg^−1, 4 weeks after IA induction
[11] = TASP0277308 100 or 300 mg·kg^−1 p.o. twice daily, 4 weeks
[12] = rats, TASP0277308 100 or 300 mg·kg^−1 p.o. twice daily, 4 weeks, BAPN
[13] = p.o., 12 weeks after IA induction

Sequence of S1P1 receptors expressed on HCtAEC (P21453 whole entry): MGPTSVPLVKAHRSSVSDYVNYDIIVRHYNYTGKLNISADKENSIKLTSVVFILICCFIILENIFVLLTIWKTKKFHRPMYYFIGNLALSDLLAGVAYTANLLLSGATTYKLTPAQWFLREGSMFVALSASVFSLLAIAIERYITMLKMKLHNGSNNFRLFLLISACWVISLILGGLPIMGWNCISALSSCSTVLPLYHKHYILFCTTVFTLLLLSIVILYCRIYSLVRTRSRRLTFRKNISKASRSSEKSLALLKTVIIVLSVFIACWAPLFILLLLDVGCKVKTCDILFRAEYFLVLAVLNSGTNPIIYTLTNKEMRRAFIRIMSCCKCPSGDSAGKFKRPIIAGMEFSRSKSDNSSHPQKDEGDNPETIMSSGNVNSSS
Sequence of S1P1 receptors in HCtAECs (P21453 whole entry): as above

In the case of `CCc1cc(/C(C)=N/OCc2ccc(C3CCCCC3)c(C(F)(F)F)c2)ccc1CN1CC(C(=O)O)C1` [BAF312, 1‐{4‐[(1E)‐N‐{[4‐cyclohexyl‐3‐(trifluoomethyl)benzyl]oxy}ethanimidoyl]‐2‐ethylbenzyl}azetidine‐3‐carboxylic acid, reference compound], the systemic blood pressure (Systemic blood pressure; [10]) is reported as “without influencing” and the “growth (size) of induced IAs” value ([1]; rats, 4 weeks, BAPN) is reported as “significantly suppressed the growth”.

In the case of `CCn1c2ccccc2c2cc(Nc3ccnc(NCCCN4CCOCC4)n3)ccc21` [EHop‐016], the “effect on the ASP4058‐mediated inhibition of endothelial permeability” value (HCtAEC monolayer) is reported as “ameliorated the effect of ASP4058 on permeability”.

With `CCCCCCCCc1ccc(CCC(N)(CO)CO)cc1.Cl` [fingolimod, 2‐amino‐2‐[2‐(4‐octylphenyl)ethyl]propane‐1,3‐diol hydrochloride, reference compound] the systemic blood pressure (Systemic blood pressure; fingolimod for 4 weeks after IA induction) was “without influencing” and the “size of IAs induced” value ([1]; rats, fingolimod daily during whole period, 4 weeks, BAPN) was “significantly exacerbated the IA size”.

With `CCn1c(Oc2cccc(N3CCN(C)CC3)c2)nnc1[C@@H](C)NS(=O)(=O)c1ccc(Cl)c(Cl)c1` [TASP0277308, 3,4‐dichloro‐N‐[(1R)‐1‐{4‐ethyl‐5‐[3‐(4‐methylpiperazin‐1‐yl)phenoxy]‐4H‐1,2,4‐triazol‐3‐yl}ethyl]benzenesulfonamide, reference compound] the systemic blood pressure (Systemic blood pressure; [11]) was “without influencing”, the “macrophage infiltration in IA lesions” value [1, 12] was “did not suppress” and the “size of the IA” value [1, 12] was “did not suppress either the macrophage infiltration in IA lesions or reduce the size”. The “effect on the ASP4058‐mediated inhibition of endothelial permeability” value (HCtAEC monolayer) was “reversed”, the peripheral lymphocyte count [2, 11] was “potently decreased” and the peripheral monocyte count [2, 11] was “without influencing”.

In the case of `C[C@H](Oc1ccc(-c2nc(-c3ccc4[nH]cnc4c3)no2)cc1C(F)(F)F)C(F)(F)F.Cl` [ASP4058, 5‐{5‐[3‐(trifluoromethyl)‐4‐{[(2S)‐1,1,1‐trifluoropropan‐2‐yl]oxy}phenyl]‐1,2,4‐oxadiazol‐3‐yl}‐1H–benzimidazole hydrochloride], the “plasma concentration at the maximum” value [3] is listed as 16.4 ± 0.463 ng/mL, the “plasma concentration at the maximum (equivalent)” value [3] is listed as 37.1 ± 1.05 nM and the blood pressure (Systemic blood pressure; ASP4058 0.1 mg·kg^−1 started 1 week after induction, measured at 7 weeks) is listed as “without affecting the blood pressure”. The systemic blood pressure (Systemic blood pressure; ASP4058 p.o. for 12 weeks after IA induction) was “without significantly influencing”, the “IA development measured by the size of the IA induced” value ([1]; rat model, p.o. during entire period of IA induction, 12 weeks) was “dose‐dependently suppressed IA development” and the “incidence of IAs” value ([1]; rat model, p.o. during whole period, 12 weeks) was “did not affect the incidence”. For the same compound, the “dose at which the suppressive effect on the size of the IA was observed” value ([1]; rat model, p.o., 12 weeks) was 0.01 mg/kg, the “macrophage infiltration in the lesion” value ([1]; rat model, p.o., 12 weeks after induction) was “inhibited the macrophage infiltration” and the “expression of MCP‐1 in the IA lesion” value ([1]; rats, ASP4058 0.03 mg·kg^−1, immunostaining) was “almost completely suppressed”. The “IA‐associated degenerative change of the media (thinning of smooth muscle layer)” value ([1]; rats, ASP4058 0.03 mg·kg^−1, α‐SMA staining, 12 weeks) was “ameliorated the IA‐associated degenerative change of the media”, the “enlargement of pre‐existing aneurysm” value ([1]; rats, ASP4058 0.1 mg·kg^−1 once daily started 1 week after IA induction, examined at 7 weeks, BAPN) was “significantly inhibited the enlargement” and the “leakage of FITC‐dextran (2000 kDa) across the endothelial monolayer” value (HCtAEC monolayer; 10 nM ASP4058, 1 h treatment, 1 h diffusion, concentration‐dependent) was “statistically significant inhibition”. The “MCP‐1‐induced trans‐endothelial migration of THP‐1 cells” value [4] was “concentration‐dependently inhibited”, the peripheral lymphocyte number ([2]; ASP4058 0.01 mg·kg^−1 p.o., 12 weeks) was “did not decrease” and the “monocyte count in peripheral blood” value ([2]; ASP4058 p.o., 12 weeks after IA induction) was “without significantly influencing”. The “dose at which the decrease in lymphocyte count reached a plateau” value [2, 13] was 0.1 mg/kg, the “dose suppressing the lymphocyte number in peripheral blood” value [2, 13] was “higher than 0.03 mg·kg^−1” and the “Plasma concentration, 4 h” value ([5]; 0.01 mg·kg^−1, 12 weeks, 4 h after last administration, mean ± SEM, n = 3) was 8.8 ± 1.6 nM. The “Plasma concentration, 24 h” value ([5]; 0.01 mg·kg^−1, 12 weeks, 24 h after last administration, mean ± SEM, n = 3) was 4.5 ± 0.6 nM, the “Plasma concentration, Pre” value ([5]; 0.01 mg·kg^−1, 12 weeks, just before last administration, mean ± SEM, n = 3) was 5.4 nM and 5.4 ± 0.7 nM and the concentration at 1 h ([5]; plasma, oral, 0.01 mg·kg^−1) was 6.3 ± 0.9 nM. It also gave a concentration at 2 h ([5]; plasma, oral, 0.01 mg·kg^−1) of 4.9 ± 1.6 nM, a concentration at 4 h ([5]; plasma, oral, 0.01 mg·kg^−1) of 8.8 nM and a concentration at 8 h ([5]; plasma, oral, 0.01 mg·kg^−1) of 7.9 ± 1.4 nM. The concentration at 24 h ([5]; plasma, oral, 0.01 mg·kg^−1) was 4.5 nM, the “Evans blue leakage (stained area) at the ACA‐OA bifurcation after IA induction” value ([6]; rats, 0.1 mg·kg^−1 p.o. once daily) was “almost complete suppression” and the “Evans blue leakage (stained area) at the ACA‐OA bifurcation after IA induction” value ([6]; rats, 0.01, 0.1 mg·kg^−1 p.o. once daily) was “dose‐dependently ameliorated”. The “MCP‐1‐dependent migration (chemotaxis) of THP‐1 cells without HCtAEC monolayer” value (THP‐1 cells) was “failed to inhibit”, the “IA formation compared with the vehicle‐treated group” value [7] was “tended to be suppressed” and the “S1P1 receptor expression level on HCtAECs (surface, δ geoMFI)” value ([8]; 100 nM ASP4058, 1 h) was 86 ± 14 % of control. For the same compound, the “S1P1 receptor expression level on HCtAECs (surface, δ geoMFI)” value ([8]; 1000 nM ASP4058, 1 h) was 23 ± 4.3 % of control, the IC50 [9] was 2.1 nM and the “potency for other S1P receptor subtypes relative to S1P1 and S1P5 (times less)” value (hS1P1) was “at least 100 times”.

In the case of `Cl.NC(CO)(CO)CCc1ccc(Sc2cccc(OCc3ccccc3)c2)cc1Cl` [KRP‐203, 2‐amino‐2‐[2‐(4‐{[3‐(benzyloxy)phenyl]sulfanyl}‐2‐chlorophenyl)ethyl]propane‐1,3‐diol hydrochloride, reference compound], the systemic blood pressure (Systemic blood pressure; [10]) is reported as “without influencing” and the “growth (size) of induced IAs” value ([1]; rats, 4 weeks, BAPN) is reported as “significantly suppressed the growth”.
